Five compounds from ChEMBL document CHEMBL1136016, “Synthesis, biological activity, and molecular modeling investigation of new pyrazolo[4,3-e]-1,2,4-triazolo[1,5-c]pyrimidine derivatives as human A(3) adenosine receptor antagonists” (J Med Chem, 2002) can be followed below.

Assay [1] addresses T1, Adenosine receptor A2a (Homo sapiens, UniProt P29274). The assay is described as follows: Displacement of [3H]SCH-58261 from human Adenosine A2A receptor expressed in HEK293 cells; range 8-18. The class given is cell-based. For orientation: Displacement assays read how much labelled ligand stays bound in the presence of the test substance.
Assay [2] concerns the target T2, Adenosine receptor A3 (Homo sapiens, UniProt P0DMS8).
T2 sequence (P0DMS8 whole entry): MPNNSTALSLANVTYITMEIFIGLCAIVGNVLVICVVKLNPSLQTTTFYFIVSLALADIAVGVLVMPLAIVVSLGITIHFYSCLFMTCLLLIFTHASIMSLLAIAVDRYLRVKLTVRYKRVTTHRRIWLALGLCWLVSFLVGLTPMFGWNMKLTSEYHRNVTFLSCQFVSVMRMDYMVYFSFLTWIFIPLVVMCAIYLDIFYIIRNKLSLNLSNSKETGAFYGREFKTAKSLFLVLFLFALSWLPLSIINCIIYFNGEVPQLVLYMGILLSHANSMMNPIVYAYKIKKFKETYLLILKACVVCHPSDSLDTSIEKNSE
The assay is described as follows: Displacement of [3H]MRE3008-F20 from human Adenosine A3 receptor expressed in HEK cells; range 0.31-0.56. The class given is cell-based, HEK293.

The target in assay [3] is Adenosine receptors; A2b & A3 (Homo sapiens) (UniProt P29275+P0DMS8). Description: Selectivity ratio (h2B/hA3). The class given is protein assay.
Assay [4] deals with Adenosine receptors; A1 & A3 (Homo sapiens) (UniProt P30542+P0DMS8). The assay is described as follows: Selectivity ratio (hA1/hA3). It counts as protein assay.
The target of assay [5] is T3, Adenosine receptor A2b (Homo sapiens, UniProt P29275).
T3 sequence (P29275 whole entry): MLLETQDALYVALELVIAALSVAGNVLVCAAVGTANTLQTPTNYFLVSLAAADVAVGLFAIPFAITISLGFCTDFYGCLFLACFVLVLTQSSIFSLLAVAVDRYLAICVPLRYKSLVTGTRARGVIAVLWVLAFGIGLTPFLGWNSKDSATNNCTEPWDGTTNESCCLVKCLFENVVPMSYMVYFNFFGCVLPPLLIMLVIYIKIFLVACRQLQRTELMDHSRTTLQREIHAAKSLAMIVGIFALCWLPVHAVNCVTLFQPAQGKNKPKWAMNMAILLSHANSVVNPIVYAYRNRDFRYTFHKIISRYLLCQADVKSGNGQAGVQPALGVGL
Description: Displacement of [3H]DPCPX from human Adenosine A2B receptor expressed in HEK293 cells; range 34-62. The class given is cell-based. Put shortly: (§1)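 HEK-293 membranes expressing the human receptor were incubated 60 min at 25 °C. Six to eight test concentrations were used. Nonspecific binding was set with NECA. n = 3-6.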

Assay [6] deals with T4, Adenosine receptor A1 (Homo sapiens, UniProt P30542).
T4 sequence (P30542 whole entry): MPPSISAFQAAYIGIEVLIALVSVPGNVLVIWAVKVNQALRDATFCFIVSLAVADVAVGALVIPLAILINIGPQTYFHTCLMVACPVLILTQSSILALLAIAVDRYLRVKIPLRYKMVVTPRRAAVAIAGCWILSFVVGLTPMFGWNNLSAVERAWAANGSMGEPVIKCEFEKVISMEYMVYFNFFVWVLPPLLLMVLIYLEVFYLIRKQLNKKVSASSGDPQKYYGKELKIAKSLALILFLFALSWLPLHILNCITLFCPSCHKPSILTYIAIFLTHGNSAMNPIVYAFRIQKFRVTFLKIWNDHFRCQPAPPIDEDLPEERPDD
Description: Displacement of [3H]DPCPX from human Adenosine A1 receptor expressed in CHO cells; range 237-384. It counts as cell-based. Put shortly:
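Competition binding on membranes of CHO cells stably expressing human A1 receptor, resuspended in 50 mM Tris HCl pH 7.4. Incubation 120 min at 25 °C with 1 nM [3H]DPCPX, 50 µg protein per assay and at least six to eight test concentrations. CHA defined nonspecific binding. Bound ligand separated on glass-fibre filters and counted; n = 3-6.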

For assay [7], the target named is T4, Adenosine receptor A1. The assay is described as follows: Displacement of [3H]DPCPX from human Adenosine A1 receptor expressed in CHO cells; range 198-382. The class given is cell-based. In short, it runs like this: (§2)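 Human recombinant A1 receptor in CHO cell membranes, resuspended in 50 mM Tris HCl pH 7.4. Displacement run 120 min at 25 °C with 1 nM [3H]DPCPX, 50 µg protein per assay, and at least six to eight test concentrations. Nonspecific binding defined with CHA. Bound and free separated on glass-fiber filters; filter radioactivity counted. n = 3-6.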

Assay [8] deals with T3, Adenosine receptor A2b. The assay is described as follows: Displacement of [3H]DPCPX from human Adenosine A2B receptor expressed in HEK293 cells; range 149-204. It counts as cell-based. Put shortly: as §1
Assay [9] deals with T2, Adenosine receptor A3. Description: biochemical.
Assay [10] deals with T1, Adenosine receptor A2a. Description: Displacement of [3H]SCH-58261 from human Adenosine A2A receptor expressed in HEK293 cells; range 96-133. The class given is cell-based.
Assay [11] deals with T4, Adenosine receptor A1. Description: Displacement of [3H]DPCPX from human Adenosine A1 receptor expressed in CHO cells. It counts as cell-based. Put shortly:
as §2

In assay [12] the target is T2, Adenosine receptor A3. Description: Displacement of […] from human Adenosine A3 receptor expressed in CHO cells. It counts as cell-based. In short, it runs like this: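 Membranes from CHO cells stably expressing human A3, in 50 mM Tris HCl, 10 mM MgCl2 (pH 7.4), 50 µg protein per tube, with 1 nM [3H]MRE3008-F20. Six to eight ligand concentrations were run in duplicate, 120 min at 4 °C. Nonspecific binding was taken with 1 µM MRE3008-F20. Bound ligand was collected on GF/B filters and counted; n = 3-6.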

For assay [13], the target named is T3, Adenosine receptor A2b. The assay is described as follows: Displacement of [3H]DPCPX from human Adenosine A2B receptor expressed in HEK293 cells. It counts as cell-based. Put shortly:
(§3)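 Membranes from HEK-293 cells with human recombinant A2B receptor. Incubation 60 min at 25 °C in 50 mM Tris HCl, 10 mM MgCl2, 1 mM EDTA, 0.1 mM benzamidine, pH 7.4, with 2 IU/mL adenosine deaminase and 40 nM [3H]DPCPX. At least six to eight test concentrations. Nonspecific binding defined with NECA. n = 3-6.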

The target in assay [14] is T2, Adenosine receptor A3. Description: Inhibition of IB-MECA agonist-mediated cAMP production in membranes of CHO cells expressing human Adenosine A3 receptor. The class given is functional, cell-based. Put shortly:
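Human A3-CHO membranes (in 50 mM Tris HCl, 10 mM MgCl2, 1 mM EDTA, pH 7.4) were preincubated for 10 min at 37 °C with 5 µM GTP, 0.5 mM Ro 20-1724 and 2.0 IU/mL adenosine deaminase. IB-MECA (100 nM) or antagonist was then added with 1 mM ATP and forskolin for 10 min. The reaction was stopped by 2 min boiling. cAMP was measured by [3H]cAMP competitive protein binding using beef adrenal binding protein, 150 min at 4 °C.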
A general note: Changes in cAMP serve as a functional read-out for many G protein-coupled receptors.

The target in assay [15] is T1, Adenosine receptor A2a. The assay is described as follows: Displacement of [3H]SCH-58261 from human Adenosine A2A receptor expressed in CHO cells. The class given is cell-based. Put shortly: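 Membranes from CHO cells expressing the human receptor (50 µg protein) with [3H]SCH58261 and six to eight competitor concentrations. Incubated 60 min at 25 °C. Nonspecific binding was set with NECA.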

Assay [16] deals with T3, Adenosine receptor A2b. The assay is described as follows: Displacement of [3H]DPCPX from human Adenosine A2B receptor expressed in HEK293 cells; range 116-134. It counts as cell-based. Put shortly:
as §3

The target of assay [17] is T2, Adenosine receptor A3. The assay is described as follows: biochemical. This is another data set of the same source.
For assay [18], the target named is T4, Adenosine receptor A1. Description: Displacement of [3H]DPCPX from human Adenosine A1 receptor expressed in CHO cells; range 156-258. The class given is cell-based.
Assay [19] has as its target T1, Adenosine receptor A2a. The assay is described as follows: Displacement of [3H]SCH-58261 from human Adenosine A2A receptor expressed in HEK293 cells; range 71-111. The class given is cell-based.
The target in assay [20] is T1, Adenosine receptor A2a. Description: Displacement of [3H]SCH-58261 from human Adenosine A2A receptor expressed in HEK293 cells; range 78-114. It counts as cell-based.
The target in assay [21] is T2, Adenosine receptor A3. The assay is described as follows: Displacement of [3H]MRE3008-F20 from human Adenosine A3 receptor expressed in HEK cells; range 0.53-0.68. The class given is cell-based, HEK293.
The target of assay [22] is T3, Adenosine receptor A2b. The assay is described as follows: Displacement of [3H]DPCPX from human Adenosine A2B receptor expressed in HEK293 cells; range 124-180. It counts as cell-based. In short, it runs like this: as §1
Assay [23] concerns the target T4, Adenosine receptor A1. The assay is described as follows: Displacement of [3H]DPCPX from human Adenosine A1 receptor expressed in CHO cells; range 184-333. The class given is cell-based.

For orientation: Ki means the equilibrium dissociation constant of an inhibitor or competing ligand from its target. One may read the IC50 as the midpoint of a concentration-inhibition curve. A higher IC50 goes with a need for much substance.

T1 sequence (P29274 whole entry): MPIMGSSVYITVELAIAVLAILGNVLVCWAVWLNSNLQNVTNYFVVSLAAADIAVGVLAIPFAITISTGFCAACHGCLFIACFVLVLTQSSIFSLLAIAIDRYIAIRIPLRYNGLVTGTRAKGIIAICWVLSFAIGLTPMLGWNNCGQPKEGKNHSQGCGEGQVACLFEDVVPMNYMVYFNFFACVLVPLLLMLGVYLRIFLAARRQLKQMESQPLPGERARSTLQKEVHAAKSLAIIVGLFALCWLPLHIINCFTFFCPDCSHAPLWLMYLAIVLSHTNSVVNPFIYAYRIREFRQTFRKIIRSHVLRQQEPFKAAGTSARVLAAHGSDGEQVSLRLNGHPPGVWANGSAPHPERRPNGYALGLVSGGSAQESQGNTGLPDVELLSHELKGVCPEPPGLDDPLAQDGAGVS

Regarding `CCCn1cc2c(nc(NC(=O)Nc3ccc(C)cc3)n3nc(-c4ccco4)nc23)n1`, the inhibition constant (Ki) at Adenosine receptor A2a [1] was 12 nM; at Adenosine receptor A3 [2] it was 0.4 nM; on Adenosine receptor A2b [5], 46 nM; on Adenosine receptor A1 [6] it was 302 nM. Moreover, the Ratio in [3] came out at 115; in assay [4], 755.

`CCCn1cc2c(nc(NC(=O)Nc3cccc(OC)c3)n3nc(-c4ccco4)nc23)n1`: the values for the Ratio in assay [3] and in [4] were 438 and 688, respectively. Moreover, the inhibition constant (Ki) at Adenosine receptor A1 [7] came to 275 nM; at Adenosine receptor A2b [8] it was 175 nM; at Adenosine receptor A3 [9] it was 0.4 nM; at Adenosine receptor A2a [10], 113 nM.

As to `Cn1cc2c(nc(NC(=O)Cc3ccccc3)n3nc(-c4ccco4)nc23)n1`, the Ki at Adenosine receptor A1 [11] amounted to 702 nM; at Adenosine receptor A3 [12], 0.81 nM; on Adenosine receptor A2b [13], 165 nM; on Adenosine receptor A2a [15] it was 423 nM. In addition, the Ratio is 204 in assay [3] and 867 in [4]. This compound also came in with an IC50 on Adenosine receptor A3 [14] of 6.4 nM.

Consider `CCCCn1cc2c(nc(NC(=O)Nc3ccccc3OC)n3nc(-c4ccco4)nc23)n1`, for which the inhibitory constant (Ki) at Adenosine receptor A2b [16] is 125 nM; at Adenosine receptor A3 [17], 0.57 nM; on Adenosine receptor A1 [18], 200 nM; at Adenosine receptor A2a [19], 91 nM. In addition, the Ratio in [3] worked out at 219; in assay [4], 351.

For the compound `CCCCn1cc2c(nc(NC(=O)Nc3cccc(OC)c3)n3nc(-c4ccco4)nc23)n1`, the inhibition constant Ki on Adenosine receptor A2a [20] stood at 95 nM; at Adenosine receptor A3 [21], 0.6 nM; at Adenosine receptor A2b [22], 150 nM; on Adenosine receptor A1 [23] it was 248 nM. Moreover, the Ratio in assay [3] was 250; in [4] it was 413.
